Screening data from PubChem BioAssay.
This is a sample that favours compounds with a hit; in the whole collection about 3.8% have one here.
Kir21 block: blocks the mouse Kir2.1 inward-rectifier potassium channel; P35561; HEK293-Kir2.1, FluxOR thallium flux fluorescence; active compounds read low; B-score at 10 µM; 0.85% of 310,000 active; AID 1672;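 active = fluorescence ratio B-score at or below minus 3 SD of library scores, with starting-brightness B-score within 2 SD, cut at about -4.2 in these data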;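 note: channel flux triggered by added potassium and thallium sulfate stimulus; B-score of peak minus minimum fluorescence over baseline after thallium stimulus; more negative B-score means stronger Kir2.1 block with less thallium influx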
KCNK9 inh: inhibitors of human KCNK9 two-pore domain potassium channel. HEK293 KCNK9, FluxOR thallium flux fluorescence; active compounds read low. Q9NPC2. B-score at 10 µM. 1.2% of 310,000 active;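 active = ratio B-score over 3 SD below the library mean, with starting fluorescence within 5 SD of its mean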;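 note: negative B-score means less thallium flux so channel inhibition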
hERG protect: shields human hERG channel from block by proarrhythmic agents. activation (rescue from dofetilide block), less the hit threshold, % at 10 µM. Q12809. CHO-hERG, FluxOR thallium flux, dofetilide IC70 present. 0.51% of 310,000 active;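 active = activation above the mean of controls blocked by dofetilide plus 5 SD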;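 note: thallium influx through hERG after potassium depolarization seen as dye fluorescence rise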
KCNQ1 pot: human KCNQ1 channel potentiation or activation. 0.35% of 310,000 active. P51787. AID 2648. CHO-K1 KCNQ1, thallium flux FluxOR fluorescence; active compounds read high. B-score at 10 µM;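 active = fluorescence ratio B-score, a plate-corrected score, at least three library SD, with initial intensity B-score within 5 SD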
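Medium – assay buffer, equal DMSO in all wells · Material – CHO-K1 cell line with stable KCNQ1 potassium channel expression · Signal – kinetic FluxOR thallium fluorescence, 10-s 1-Hz baseline, 110-s post-stimulus read · Compound – single concentration per compound, DMSO matched to controls · Schedule – 37 °C overnight plating, 90-min dark dye load, 20-min compound pretreatment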
KCNQ1 block: blocks the human KCNQ1 potassium channel | CHO-K1 KCNQ1, FluxOR thallium flux fluorescence; active compounds read high | B-score at 10 µM | 1.3% of 310,000 active;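 active = compounds whose thallium flux B-score, printed positive for inhibition, exceeds three library SD while starting fluorescence stays within three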;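 note: channel opened by potassium depolarization with thallium stimulus after 20 min compound exposure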
KCNK3 inh: human KCNK3 channel inhibition, primary screen | O14649 | CHO-KCNK3 thallium flux, FluxOR fluorescence; active compounds read low | B-score at 10 µM | 0.84% of 340,000 active;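 active = B-score under library mean minus 4 SD, starting fluorescence ratio at most library mean plus 5 SD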;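 note: more negative B-score means stronger inhibition of thallium flux through KCNK3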
KCNQ1 inh valid: confirmation of human KCNQ1 potassium channel inhibitors | 93% of 1,600 active | inhibition, % at 10 µM | shares compounds with KCNQ1 block | AID 588353 | KCNQ1 cell line, FluxOR thallium flux fluorescence;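 active = primary screen active, with duplicate mean exceeding buffer control mean plus 3 SD of buffer wells, cut at about 28% in these data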;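 note: 0% = buffer control ratio and 100% = XE991 inhibitor control ratio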
CHO Tl flux: KCNQ1 inhibitor counter-screen hit in parental CHO cells | shares compounds with KCNQ1 block | parental CHO-K1, FluxOR thallium flux fluorescence ratio; active compounds read low; zero means no signal rise above baseline | fluorescence ratio (Tl flux) at 10 µM | 21% of 1,600 active | AID 588366;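 active = mean of duplicate thallium-flux fluorescence ratios in parental host cells more than 5 SD below the buffer control mean, cut at about 0.38 in these data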;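 note: ratio is peak minus minimum fluorescence divided by baseline fluorescence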
KCNQ1 ephys val: blocks human KCNQ1 current in automated patch clamp; shares compounds with KCNQ1 block; KCNQ1-CHO cells; calls only at 10 µM; 20% of 490 active; AID 624120;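 active = KCNQ1 current drop exceeding 3 SD of negative control wells, seen in both duplicate runs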;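 note: steady state current during a 2 s step from -80 to +40 mV; negative values mean current inhibition and positive values mean potentiation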
KCNQ2 inh: selectivity of KCNQ1 inhibitors: inhibition of rat KCNQ2 channel. shares compounds with KCNQ1 block. KCNQ2 cells, FluxOR thallium flux fluorescence. inhibition, % at 10 µM. 71% of 1,600 active. AID 651746;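 active = mean percent inhibition of the KCNQ2 thallium signal more than 5 SD above the buffer-only control wells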;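 note: KCNQ2 expressed in CHO cells; 0% = buffer control wells and 100% = XE-991 inhibitor control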
KCNQ1-KCNE1 inh: selectivity of KCNQ1 inhibitors: inhibition of human KCNQ1/KCNE1 channel; shares compounds with KCNQ1 block; KCNQ1/KCNE1 cells, FluxOR thallium flux fluorescence; inhibition, % at 10 µM; 77% of 1,600 active;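 active = mean percent inhibition of duplicate wells above the buffer-only control mean plus 3 SD of those controls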;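 note: 0% = buffer only wells and 100% = XE-991 inhibitor control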
The depositor's hits bear a star; i = inactive; / = no result given; + = active, no number.

SMILES | Kir21 block | KCNK9 inh | hERG protect | KCNQ1 pot | KCNQ1 block | KCNK3 inh | KCNQ1 inh valid | CHO Tl flux | KCNQ1 ephys val | KCNQ2 inh | KCNQ1-KCNE1 inh
CC1CCN(CCCOc2ccc(Br)cc2Cl)CC1 | -7.61* | i | -13.4 | i | 7* | i | 61.5* | 0.47 | / | i | 89.5%*
CSCC[C@H](NC(=O)c1ccc(OCC2CCCO2)cc1)c1nc2ccccc2[nH]1 (stereo partly drawn) | / | / | / | / | / | i | / | / | / | / | /
Cc1cccc(CSCCNC(=S)Nc2ccccc2)c1 | -1.49 | i | -14.4 | i | 7* | i | 55.5* | 0.53 | / | 65.0%* | 98.5%*
CCCc1cc(C(=O)N2CCN(C(c3ccccc3)c3ccccc3)CC2)no1 | -0.68 | i | -11.5 | i | 10* | i | 125.5* | 0.401 | i | 106.3%* | 162.5%*
Cc1ccc(O)c(-c2cc(C(F)(F)C(F)F)[nH]n2)c1 | 1.8 | i | -15.5 | i | 6* | i | 93.0* | 0.511 | + | 104.7%* | 129.0%*
CCOc1ccccc1C(=O)Nc1ccc2c(c1)C(=O)NC2=O | -0.7 | i | -10.5 | i | i | i | / | / | / | / | /
CCOC(=O)c1c(C)nc(C(Cl)(Cl)Cl)nc1N | -1.18 | i | -14.0 | i | 8* | i | 85.5* | 0.434 | / | i | 87.5%*
CC12CCC(=O)C=C1CCC1C2C(O)CC2(C)C(c3csc(N)n3)CCC12 (stereo not drawn) | / | / | / | / | / | i | / | / | / | / | /
Cc1ccc2nc(NCCO)nc(-c3ccccc3)c2c1 | -1.06 | i | -12.7 | i | i | i | / | / | / | / | /
COCC(C)N=C1NN=C(c2c[nH]c3ccccc23)CS1 (stereo not drawn) | 1.4 | i | -11.7 | i | i | i | / | / | / | / | /
COc1ccc(N(CC(O)Cn2c3ccccc3c3ccccc32)S(=O)(=O)c2ccccc2)cc1 (stereo not drawn) | 0.98 | -7.49* | -8.4 | i | 11* | i | 107.0* | 0.474 | i | i | 148.5%*
COc1ccccc1N1CCN(S(=O)(=O)CCNC(=O)c2ccccc2Br)CC1 | -0.39 | i | -4.6 | i | i | i | / | / | / | / | /
O=C(Nc1ccccc1)c1ccc(NCC2CCCO2)c([N+](=O)[O-])c1 (stereo not drawn) | -0.27 | i | -7.5 | i | i | i | / | / | / | / | /
CCC(=O)Nc1cccc(NC(=S)NC(=O)c2ccc(Cl)cc2Cl)c1 | -0.09 | i | -4.4 | i | i | i | / | / | / | / | /
COc1ccc(O)c(C(=O)CC(=O)c2ccc(F)cc2)c1 | -2.18 | i | -0.6 | i | i | i | / | / | / | / | /
COc1ccc(-c2csc3ncnc(N4CCN(c5cccc(OC)c5)CC4)c23)cc1 | 0.21 | i | -10.4 | i | 10* | i | 134.5* | 0.408 | i | 113.7%* | 119.0%*
S=C(NCCc1ccccc1)NCc1cccc(Cl)c1 | -2.2 | i | -5.2 | i | 9* | i | 62.0* | 0.506 | / | 104.0%* | 46.5%*
COc1ccc(-c2csc3ncnc(N4CCN(S(=O)(=O)c5ccc(C(C)=O)cc5)CC4)c23)cc1 | -0.08 | i | -11.7 | i | 8* | i | 67.0* | 0.437 | / | 89.3%* | 36.5%*
COc1ccc(S(=O)(=O)N2CCC(C(=O)NCC(=O)Nc3c(C)cccc3C)CC2)cc1OC | / | / | / | / | / | i | / | / | / | / | /
CC(=O)c1ccc(NC(=S)NC(C)CCc2ccccc2)cc1 (stereo not drawn) | -0.12 | i | -9.9 | i | 7* | i | 38.5* | 0.498 | / | i | 41.0%*
